# Screening data from PubChem.
# TRPC6 act – activates the mouse TRPC6 cation channel | Q61143 | HEK293-TRPC6 membrane potential dye fluorescence; stronger effect = higher value | B-score at 10 µM | actives 0.13% (n = 310,000) | AID 2550;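 active means B-score of the integrated fluorescence ratio above library mean plus 3 SD, and starting fluorescence ratio within library mean plus 5 SD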;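 further: higher score means more depolarization so channel activation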
# TRPC4 inh – TRPC4 (mouse) channel inhibition | Q9QUQ5 | HEK293 TRPC4beta/mu-opioid, DAMGO-evoked Fluo4 calcium flux; stronger effect = lower value | B-score at 10 µM | actives 0.39% (n = 300,000) | AID 2247;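 active means B-score over 3 SD under the library average, no early fluorescence shift, positive overall ratio signal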
# Target sequence (Q9QUQ5 whole entry, looked up): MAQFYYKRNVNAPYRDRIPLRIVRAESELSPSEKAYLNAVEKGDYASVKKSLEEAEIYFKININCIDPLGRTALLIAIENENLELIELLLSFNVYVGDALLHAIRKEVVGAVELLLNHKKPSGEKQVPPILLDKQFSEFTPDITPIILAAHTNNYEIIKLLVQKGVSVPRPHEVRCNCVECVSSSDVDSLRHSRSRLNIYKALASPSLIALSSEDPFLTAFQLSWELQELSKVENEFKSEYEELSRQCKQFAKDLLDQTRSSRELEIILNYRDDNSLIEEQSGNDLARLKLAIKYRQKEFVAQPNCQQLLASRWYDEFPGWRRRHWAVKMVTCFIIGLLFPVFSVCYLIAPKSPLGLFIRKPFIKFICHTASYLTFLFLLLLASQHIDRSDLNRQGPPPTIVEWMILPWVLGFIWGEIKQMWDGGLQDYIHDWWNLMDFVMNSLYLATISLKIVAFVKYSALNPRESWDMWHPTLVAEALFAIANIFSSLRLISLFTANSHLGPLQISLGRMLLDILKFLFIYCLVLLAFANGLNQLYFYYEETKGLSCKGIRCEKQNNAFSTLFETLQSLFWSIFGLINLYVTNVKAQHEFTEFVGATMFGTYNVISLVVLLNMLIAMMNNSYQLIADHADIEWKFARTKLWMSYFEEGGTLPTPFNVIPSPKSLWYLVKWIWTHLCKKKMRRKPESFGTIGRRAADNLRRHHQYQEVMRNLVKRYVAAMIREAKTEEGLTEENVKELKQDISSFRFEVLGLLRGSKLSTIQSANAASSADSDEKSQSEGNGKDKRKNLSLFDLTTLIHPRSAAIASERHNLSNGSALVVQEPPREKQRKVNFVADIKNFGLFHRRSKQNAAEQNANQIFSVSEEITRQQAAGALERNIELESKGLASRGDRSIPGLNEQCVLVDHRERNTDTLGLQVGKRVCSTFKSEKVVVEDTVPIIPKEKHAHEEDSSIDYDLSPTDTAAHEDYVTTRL
#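 material = TRPC4beta/mu-opioid receptor HEK293 cell line | probe or stimulus = sequential submaximal and maximal DAMGO stimulation | compound dosing = one concentration per compound | measured by = Fluo4 Ca2+ flux fluorescence | evaluation = integrated fluorescence ratio relative to baseline, converted to per-well B score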
# TRPC4 agonist – activators of mouse TRPC4 channel; HEK293 TRPC4beta/mu-opioid, Fluo4 calcium fluorescence; stronger effect = higher value; actives 0.49% (n = 310,000); B-score at 10 µM; Q9QUQ5; AID 2237;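 active means B-score above 5 SD of library B-scores, and initial fluorescence ratio not above library mean plus 5 SD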;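 further: positive B-score marks a calcium rise read as TRPC4 activation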
#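 Assay system: HEK293 cells stably co-expressing mouse TRPC4beta and mu-opioid receptor / Timing: Fluo4 dye loading 45 min at room temperature, 110 s recording / Signal: Fluo4 calcium-sensitive dye fluorescence, kinetic, 1 Hz baseline / Read-out: integrated baseline-normalised fluorescence ratio, converted to per-well B score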
# TRPC6 inhibitor – blocks the mouse TRPC6 cation channel. Q61143. HEK293-TRPC6, membrane potential dye, ACh-evoked depolarization; stronger effect = lower value. B-score at 10 µM. actives 1.1% (n = 310,000). AID 2553;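 active means B-score under library mean minus 3 SD, initial fluorescence not abnormally high, positive integrated signal ratio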;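 further: B-score derived from integrated fluorescence ratio over the kinetic read; more negative B-score means stronger inhibition of depolarization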
# TRPC4 PAM – TRPC4 (mouse) allosteric potentiation; Q9QUQ5; HEK293 TRPC4beta/mu-opioid, DAMGO EC20, Fluo-4 Ca2+ flux; stronger effect = higher value; B-score at 10 µM; actives 0.42% (n = 310,000);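 active means B-score of calcium response area above 5 SD of library B-scores, with initial fluorescence ratio within 5 SD of library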;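 further: B-score of integrated fluorescence ratio over time as area under calcium response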
# TRPC4 sel inh 2 – second selectivity test of TRPC6 inhibitors: effect on mouse TRPC4 | shares compounds with TRPC6 inhibitor | HEK293 TRPC4/MOR, membrane potential dye fluorescence; channel activated by saturating DAMGO dose | inhibition, % at 10 µM | actives 42% (n = 920) | AID 2776;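 active means compounds whose fluorescence signal differed from control wells by over 3 SD, either direction, in both duplicate plates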
# TRPC4 spec – selectivity of TRPC6 inhibitors: effect on mouse TRPC4; shares compounds with TRPC6 inhibitor; HEK293 TRPC4/mu-opioid, membrane potential fluorescence; activity change, negative = inhibition, % at 10 µM; actives 61% (n = 920); AID 2777;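 active means rise or fall in signal beyond 3 SD of buffer-only wells in both replicate plates, either sign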;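 further: integrated kinetic ratio of fluorescence range over baseline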
# HEK293 MPD ctr 2-1 – parental HEK293 nonspecific activity of TRPC6 inhibitors, second screen. shares compounds with TRPC6 inhibitor. parental HEK293 membrane potential dye fluorescence; maximal acetylcholine challenge after compound addition. signal change vs control, % at 10 µM. actives 31% (n = 920);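 active means membrane potential signal moving either way by over 3 SD of the maximum-effect control, in both duplicate plates, meaning non-specific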
# HEK293 MPD ctr-1 – checks TRPC6 inhibitor effects in parental HEK293 cells; shares compounds with TRPC6 inhibitor; parental HEK293 membrane potential dye fluorescence; membrane potential signal change, % at 10 µM; actives 60% (n = 920); AID 2780;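 active means membrane potential signal shifting up or down by more than 3 SD of buffer-only wells, on both duplicate plates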
# HEK293 MPD ctr-2 – checks TRPC6 modulator effects in parental HEK293 cells; shares compounds with TRPC6 inhibitor; membrane potential dye fluorescence; membrane potential signal change, % at 10 µM; actives 51% (n = 2,400);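 active means membrane potential signal moves up or down beyond 5 SD from buffer-only wells, on both duplicate plates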
# HEK293 MPD ctr 2-2 – second check of TRPC6 modulator effects in parental HEK293 cells; shares compounds with TRPC6 inhibitor; membrane potential dye fluorescence; after compound, maximal acetylcholine stimulation; inhibition, % at 10 µM; actives 14% (n = 2,400);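 active means membrane potential signal drops by more than 5 SD from the mean control signal, in both duplicate plates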;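 further: plate controls were acetylcholine ECmax control wells for no effect and buffer only wells for full effect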
# TRPC4/MOR mod – selectivity of TRPC6 modulators against mouse TRPC4 | shares compounds with TRPC6 inhibitor | HEK293 TRPC4/mu-opioid, membrane potential fluorescence | percent change from control (negative = decrease, positive = increase), % at 10 µM | actives 69% (n = 2,400);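 active means membrane potential signal moved up or down beyond 5 SD of buffer control wells, in both duplicate plates, actives on both sides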;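 further: plate controls were assay buffer wells for no effect and DAMGO maximal-effect wells for full effect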
# TRPC4 ctr inh 2 – second selectivity test of TRPC6 modulators against mouse TRPC4. shares compounds with TRPC6 inhibitor. HEK293 TRPC4/mu-opioid, membrane potential dye fluorescence; stimulated with maximal-effect DAMGO. inhibition, % at 10 µM. actives 55% (n = 2,400). AID 488928;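 active means drop in membrane potential signal beyond 5 SD of the control wells in both duplicate plates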;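 further: TRPC4 counter screen for TRPC6 hits run under conditions tuned for TRPC6 not TRPC4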
# TRPC6 inh conf – confirmation of mouse TRPC6 inhibitors; shares compounds with TRPC6 inhibitor; AID 488960; actives 43% (n = 3,300); inhibition, % at 10 µM; HEK293-TRPC6, membrane potential dye, ACh-evoked depolarization;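 active means fluorescence ratio falls more than 5 SD below the full-stimulation control mean, in both duplicate runs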;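 further: integrated fluorescence ratio of peak minus minimum over baseline after agonist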
# TRPC6 act conf – mouse TRPC6 activator confirmation; shares compounds with TRPC6 inhibitor; HEK293-TRPC6 membrane potential dye fluorescence, FDSS; activation, % at 10 µM; actives 11% (n = 2,800);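 active means ratio signal rise beyond 5 SD above unstimulated control wells' mean, seen in both duplicate runs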;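 further: plate controls were buffer EC0 wells for no effect and acetylcholine ECmax response for full effect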
# Active calls of the source: *; i = inactive; x = no result shown. Only some compounds are listed: those with a hit (about 2.3% of all), similar ones and a draw of the others.
SMILES,TRPC6 act,TRPC4 inh,TRPC4 agonist,TRPC6 inhibitor,TRPC4 PAM,HEK293 MPD ctr-2,HEK293 MPD ctr 2-2,TRPC4/MOR mod,TRPC4 ctr inh 2,TRPC6 inh conf,TRPC6 act conf,others
COc1ccc(-c2cc3nc4n(c(=O)c3s2)CCC4)cc1,i,i,i,i,i,x,x,x,x,x,x,
O=C1C2CSCN2C(=O)CN1CCCN1CCN(C(c2ccccc2)c2ccccc2)CC1 (centres undefined),i,i,i,-5.34*,i,82.0%*,i,11.0%*,39.0%*,45.0%*,x,
CCC(C)NC(=O)Cn1nc(Cc2ccncc2)c2ccccc2c1=O (centres undefined),i,i,i,i,i,x,x,x,x,x,x,
COc1ccc(-c2cn3cc(C)ccc3n2)cc1OC,i,i,i,-7.57*,i,x,x,x,x,i,i,TRPC4 sel inh 2=i;TRPC4 spec=-9.8%*;HEK293 MPD ctr 2-1=-27.5%*;HEK293 MPD ctr-1=i
CCCCN(C)C(=O)CSc1nc(NCc2ccc(OC)cc2)c2ccccc2n1,i,i,i,-9.67*,i,x,x,x,x,i,i,TRPC4 sel inh 2=67.5%*;TRPC4 spec=4.6%*;HEK293 MPD ctr 2-1=i;HEK293 MPD ctr-1=6.4%*
CCOC(=O)N1CCC(NC2CCCCCCC2)CC1,i,i,i,-8.48*,i,x,x,x,x,i,x,TRPC4 sel inh 2=i;TRPC4 spec=i;HEK293 MPD ctr 2-1=i;HEK293 MPD ctr-1=3.0%*
Cc1ccccc1NC(=O)CN1CCN(C)CC1,i,i,i,i,i,x,x,x,x,x,x,
O=C(NCc1cccc(C(F)(F)F)c1)c1ccc(=O)[nH]c1,i,i,i,i,i,x,x,x,x,x,x,
CNC(=S)N1CCN(CCNC2=CC(=O)CC(C)(C)C2)CC1,i,i,i,i,i,x,x,x,x,x,x,
CC(=O)NCCOc1cccc2ccccc12,i,i,i,i,i,x,x,x,x,x,x,
COc1ccc(COCC(O)CN2CCC(CN3C(=O)c4cccc5cccc(c45)C3=O)CC2)cc1OC (centres undefined),i,i,i,-5.77*,i,-147.0%*,i,-30.5%*,87.5%*,69.0%*,i,
Cc1ccc(-c2nc(NCCN(C)C)c3ccccc3n2)cc1,i,i,i,i,i,x,x,x,x,x,x,
COc1ccccc1N(CC(=O)NCCSCc1cccc(C)c1)S(=O)(=O)c1ccccc1,i,i,i,i,i,x,x,x,x,x,x,
Cc1c(Cl)cccc1NC(=O)CNCc1ccccc1F,i,i,i,-5.26*,i,i,i,18.0%*,i,i,x,
O=c1c2ccccc2nc(SCc2ccc([N+](=O)[O-])cc2)n1CCCO,i,-6*,i,-5.46*,i,i,i,i,83.5%*,i,i,
COC(=O)c1[nH]c2cc(C)ccc2c1NC(=O)CN1CCCc2ccccc21,i,i,i,-11*,i,x,x,x,x,i,i,TRPC4 sel inh 2=i;TRPC4 spec=-10.5%*;HEK293 MPD ctr 2-1=i;HEK293 MPD ctr-1=i
CCN(CC)CCn1nc2c3c(cccc3c1=O)-c1ccccc1-2,i,i,i,-5.82*,i,-77.5%*,i,-17.5%*,55.0%*,39.5%*,i,
N#Cc1ccc2[nH]c(CO)c(-c3ccccc3)c2c1,i,i,i,-5.36*,i,-83.5%*,i,-27.0%*,45.0%*,i,i,
CCN(CC)CCn1c2ccccc2c2cnc(N)c(C#N)c21,i,-6*,i,-7.23*,i,x,x,x,x,i,i,TRPC4 sel inh 2=i;TRPC4 spec=-12.1%*;HEK293 MPD ctr 2-1=i;HEK293 MPD ctr-1=-197.5%*
CCOc1ccc(NC(=O)C2C(C(=O)O)C3(Cl)C(Cl)=C(Cl)C2(Cl)C3(Cl)Cl)cc1 (centres undefined),13.2*,i,i,i,i,250.5%*,i,33.0%*,i,i,105.5%*,
Cc1ccc(S(=O)(=O)Nc2cccc(C(=O)NCc3cccnc3)c2)cc1F,i,i,i,i,i,x,x,x,x,x,x,
O=C(C1=C(c2ccccc2)C(=O)c2ccccc2C1=O)c1ccccc1,i,i,i,i,i,x,x,x,x,x,x,
Cc1cc(C)c(C(=O)c2ccc(C(=O)NC(C)(C)C)cc2)c(C)c1,i,i,i,i,i,x,x,x,x,x,x,
O=C(Nc1nc2ccccc2n1CCN1CCCCC1)c1ccco1,i,i,i,-7.89*,i,x,x,x,x,i,i,TRPC4 sel inh 2=48.0%*;TRPC4 spec=-17.8%*;HEK293 MPD ctr 2-1=i;HEK293 MPD ctr-1=-264.5%*
Cc1nnsc1SCCNC(=O)c1ccc(F)cc1,i,i,i,i,i,x,x,x,x,x,x,
COc1ccc(C(=O)N/C(=C\c2cn(C)c3ccccc23)C(=O)OCCN(C)C)cc1,i,i,i,-6.08*,i,i,i,i,53.0%*,45.0%*,i,
